From ChEMBL document CHEMBL1135440, “(+)-Dinapsoline: an efficient synthesis and pharmacological profile of a novel dopamine agonist” (J Med Chem, 2002)

How the values were obtained:
Rattus norvegicus [1] = assay: In vivo number of rotations at a dose of 0.2 mg/kg administered subcutaneously to Sprague-Dawley rats; type: functional; conditions: route subcutaneous
Summary of the method: (§1)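 Sprague-Dawley rats with unilateral 6-OHDA lesions of medial forebrain bundle, prescreened for rotation to amphetamine (5 mg/kg: 800 rotations/3 h) and apomorphine (0.2 mg/kg: 100 rotations/1 h). Subcutaneous dosing; rotations counted over 10 h, mean ± sem, n 5–10 per group. Each rat received four treatments, weekly, counterbalanced order.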

Rattus norvegicus [2] = assay: In vivo number of rotations at a dose of 2 mg/kg administered subcutaneously to Sprague-Dawley rats; type: functional; conditions: route subcutaneous; summary of the method: as §1
SK-N-MC [3] = assay: In vitro adenylate cyclase response in neuroblastoma cell line; type: functional, cell-based; conditions: Homo sapiens
Summary of the method: (§2)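 SK-N-MC human neuroblastoma cells with endogenous D1 receptor, seeded at 10⁵ cells/mL 1 day before assay (37 °C, 5% CO₂). Cells exposed to varying compound concentrations in assay buffer with 1 mM IBMX, 10 min at 37 °C; stopped with 0.1 N HCl; cAMP measured by radioimmunoassay; dose-response curves fitted by nonlinear regression.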

SK-N-MC [4] = assay: In vitro adenylate cyclase response in neuroblastoma cell line SK-N-MC; type: functional, cell-based; conditions: Homo sapiens; summary of the method: as §2
[5] = In vitro intrinsic activity which is the ratio of the cyclase response of compound relative to that of dopamine; type: functional
Summary of the method: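 cAMP accumulation in SK-N-MC cells (endogenous D1), varying compound concentrations with 1 mM IBMX, 10 min at 37 °C, cAMP by radioimmunoassay, nonlinear curve fitting. Intrinsic activity taken as ratio of compound maximal cyclase response to that of dopamine.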

Row | EC50 (SK-N-MC [3]) [nM] | EC50 (SK-N-MC [4]) [nM] | Intrinsic activity [5] | Structure (SMILES) | Rotations/10 h (Rattus norvegicus [1]) | Rotations/10 h (Rattus norvegicus [2])
1 | > 10000 |  |  | Oc1ccc2c(c1O)Cc1cccc3c1[C@@H]2CNC3 | 8 | 7
2 |  |  |  | CCCc1cc2c(s1)CN[C@@H]1CCc3cc(O)c(O)cc3[C@@H]21 [A-86929] | 1100 | 4200
3 |  | 190 | 1.2 | Oc1ccc2c(c1O)Cc1cccc3c1C2CNC3 (racemic) | 1900 | 4800
4 | 220 |  | 1 | Oc1ccc2c(c1O)Cc1cccc3c1[C@H]2CNC3 | 4100 | 7000
